Laboratory results as given in ChEMBL document CHEMBL4673212, “Investigation of synergistic antimicrobial effects of the drug combinations of meropenem and 1,2-benzisoselenazol-3(2H)-one derivatives on carbapenem-resistant Enterobacteriaceae producing NDM-1” (Eur J Med Chem, 2018).
Values after ≈ are worked out from the molar mass of the structure shown.

Experiments:
Escherichia coli [1] = assay: Growth inhibition of carbapenem-resistant Escherichia coli isolate 06 harboring CTX-M-14, CTX-M-3 and SHV-12 by CLSI protocol based assay; assay type: functional
Enterobacter cloacae [2] = assay: Growth inhibition of carbapenem-resistant Enterobacter cloacae isolate 27 harboring CTX-M-3, CTX-M-14, TEM-1 and SHV-12 by CLSI protocol based assay; assay type: functional
Enterobacter cloacae [3] = assay: Synergistic antibacterial activity against carbapenem-resistant Enterobacter cloacae isolate 22 harboring CTX-M-14, TEM-1 and SHV-12 assessed as fractional inhibitory concentration index in presence of meropenem by CLSI protocol based assay; assay type: functional
Summary of the method: (§1)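 FIC index from MICs of compound alone, meropenem alone, and the 1:1 (mass) compound–meropenem combination, read by eye after overnight incubation in a CLSI-based assay. FIC index = MICcombo/MICcpd + MICcombo/MICMem. FIC index ≤0.5 counted as synergy. At least triplicate assays. Clinical NDM-1 isolates for 17-39; E. coli TG1 carrying the IncX3 blaNDM-1 plasmid for 15.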

Morganella morganii [4] = assay: Synergistic antibacterial activity against carbapenem-resistant Morganella morganii isolate 26 assessed as fractional inhibitory concentration index in presence of meropenem by CLSI protocol based assay; assay type: functional; summary of the method: as §1
Klebsiella oxytoca [5] = assay: Synergistic antibacterial activity against carbapenem-resistant Klebsiella oxytoca isolate 16 harboring SHV-12 assessed as fractional inhibitory concentration index in presence of meropenem by CLSI protocol based assay; assay type: functional; summary of the method: as §1
Klebsiella pneumoniae [6] = assay: Synergistic antibacterial activity against carbapenem-resistant Klebsiella pneumoniae isolate 04 harboring CTX-M-14, VIM-1, TEM-1 and SHV-12 assessed as fractional inhibitory concentration index in presence of meropenem by CLSI protocol based assay; assay type: functional; summary of the method: as §1
Escherichia coli [7] = assay: Potentiation of meropenem-induced antibacterial activity against carbapenem-resistant Escherichia coli isolate 34 harboring CTX-M-15, TEM-1 and SHV-12 assessed as meropenem MIC by CLSI protocol based assay (reference value: 64 ug/ml); assay type: functional
Citrobacter freundii [8] = assay: Potentiation of meropenem-induced antibacterial activity against carbapenem-resistant Citrobacter freundii isolate 35 harboring CTX-M-3, KPC-2 and SHV-12 assessed as meropenem MIC by CLSI protocol based assay (Rvb >= 128 ug/ml); assay type: functional
Citrobacter freundii [9] = assay: Synergistic antibacterial activity against carbapenem-resistant Citrobacter freundii isolate 17 harboring SHV-12 assessed as fractional inhibitory concentration index in presence of meropenem by CLSI protocol based assay; assay type: functional; summary of the method: as §1
Enterobacter cloacae [10] = assay: Growth inhibition of carbapenem-resistant Enterobacter cloacae isolate 08 harboring CTX-M-14, TEM-1 and SHV-12 by CLSI protocol based assay; assay type: functional
Escherichia coli [11] = assay: Growth inhibition of carbapenem-resistant Escherichia coli isolate 34 harboring CTX-M-15, TEM-1 and SHV-12 by CLSI protocol based assay; assay type: functional
Klebsiella pneumoniae [12] = assay: Potentiation of meropenem-induced antibacterial activity against carbapenem-resistant Klebsiella pneumoniae isolate 04 harboring CTX-M-14, VIM-1, TEM-1 and SHV-12 assessed as meropenem MIC by CLSI protocol based assay (Rvb >= 128 ug/ml); assay type: functional
Citrobacter freundii [13] = assay: Synergistic antibacterial activity against carbapenem-resistant Citrobacter freundii isolate 35 harboring CTX-M-3, KPC-2 and SHV-12 assessed as fractional inhibitory concentration index in presence of meropenem by CLSI protocol based assay; assay type: functional
Citrobacter freundii [14] = assay: Potentiation of meropenem-induced antibacterial activity against carbapenem-resistant Citrobacter freundii isolate 05 harboring SHV-12 assessed as meropenem MIC by CLSI protocol based assay (Rvb >= 128 ug/ml); assay type: functional
Morganella morganii [15] = assay: Potentiation of meropenem-induced antibacterial activity against carbapenem-resistant Morganella morganii isolate 23 assessed as meropenem MIC by CLSI protocol based assay (reference value: 64 ug/ml); assay type: functional
Escherichia coli [16] = assay: Synergistic antibacterial activity against carbapenem-resistant Escherichia coli isolate 45 assessed as fractional inhibitory concentration index in presence of meropenem by CLSI protocol based assay; assay type: functional; summary of the method: as §1
Enterobacter cloacae [17] = assay: Synergistic antibacterial activity against carbapenem-resistant Enterobacter cloacae isolate 10 harboring CTX-M-14, TEM-1 and SHV-12 assessed as fractional inhibitory concentration index in presence of meropenem by CLSI protocol based assay; assay type: functional; summary of the method: as §1
Escherichia coli [18] = assay: Potentiation of meropenem-induced antibacterial activity against carbapenem-resistant Escherichia coli isolate 33 harboring CTX-M-15 assessed as meropenem MIC by CLSI protocol based assay (reference value: 64 ug/ml); assay type: functional
Morganella morganii [19] = assay: Growth inhibition of carbapenem-resistant Morganella morganii isolate 23 by CLSI protocol based assay; assay type: functional
Enterobacter cloacae [20] = assay: Potentiation of meropenem-induced antibacterial activity against carbapenem-resistant Enterobacter cloacae isolate 27 harboring CTX-M-3, CTX-M-14, TEM-1 and SHV-12 assessed as meropenem MIC by CLSI protocol based assay (reference value: 32 ug/ml); assay type: functional
Escherichia coli [21] = assay: Synergistic antibacterial activity against carbapenem-resistant Escherichia coli isolate 34 harboring CTX-M-15, TEM-1 and SHV-12 assessed as fractional inhibitory concentration index in presence of meropenem by CLSI protocol based assay; assay type: functional; summary of the method: as §1
Klebsiella pneumoniae [22] = assay: Synergistic antibacterial activity against carbapenem-resistant Klebsiella pneumoniae isolate 14 harboring CTX-M-14, KPC-2 and SHV-12 assessed as fractional inhibitory concentration index in presence of meropenem by CLSI protocol based assay; assay type: functional; summary of the method: as §1
Enterobacter cloacae [23] = assay: Potentiation of meropenem-induced antibacterial activity against carbapenem-resistant Enterobacter cloacae isolate 07 harboring CTX-M-14, TEM-1 and SHV-12 assessed as meropenem MIC by CLSI protocol based assay (reference value: 64 ug/ml); assay type: functional
Klebsiella oxytoca [24] = assay: Growth inhibition of carbapenem-resistant Klebsiella oxytoca isolate 16 harboring SHV-12 by CLSI protocol based assay; assay type: functional
Citrobacter freundii [25] = assay: Potentiation of meropenem-induced antibacterial activity against carbapenem-resistant Citrobacter freundii isolate 17 harboring SHV-12 assessed as meropenem MIC by CLSI protocol based assay (reference value: 64 ug/ml); assay type: functional
Klebsiella pneumoniae [26] = assay: Potentiation of meropenem-induced antibacterial activity against carbapenem-resistant Klebsiella pneumoniae isolate 14 harboring CTX-M-14, KPC-2 and SHV-12 assessed as meropenem MIC by CLSI protocol based assay (Rvb >= 128 ug/ml); assay type: functional
Escherichia coli [27] = assay: Synergistic antibacterial activity against Escherichia coli TG1 transformed with IncX3 plasmid expressing blaNDM-1 assessed as fractional inhibitory concentration index in presence of meropenem incubated for overnight by CLSI protocol based assay; assay type: functional; details: time 12 hrs; summary of the method: as §1
Enterobacter cloacae [28] = assay: Synergistic antibacterial activity against carbapenem-resistant Enterobacter cloacae isolate 19 harboring CTX-M-14 and KPC-2 assessed as fractional inhibitory concentration index in presence of meropenem by CLSI protocol based assay; assay type: functional
[29] = Growth inhibition of Escherichia coli TG1 transformed with IncX3 plasmid expressing blaNDM-1 incubated for overnight by CLSI protocol based assay; details: 12 h
Morganella morganii [30] = assay: Synergistic antibacterial activity against carbapenem-resistant Morganella morganii isolate 23 assessed as fractional inhibitory concentration index in presence of meropenem by CLSI protocol based assay; assay type: functional; summary of the method: as §1
Escherichia coli [31] = assay: Synergistic antibacterial activity against carbapenem-resistant Escherichia coli isolate 33 harboring CTX-M-15 assessed as fractional inhibitory concentration index in presence of meropenem by CLSI protocol based assay; assay type: functional; summary of the method: as §1

Compound	MIC (Escherichia coli [1]) [µg/mL]	MIC (Enterobacter cloacae [2]) [µg/mL]	fractional inhibitory concentration index (FICI) (Enterobacter cloacae [3])	fractional inhibitory concentration index (FICI) (Morganella morganii [4])	fractional inhibitory concentration index (FICI) (Klebsiella oxytoca [5])	fractional inhibitory concentration index (FICI) (Klebsiella pneumoniae [6])	MIC (Escherichia coli [7]) [µg/mL]	MIC (Citrobacter freundii [8]) [µg/mL]	fractional inhibitory concentration index (FICI) (Citrobacter freundii [9])	MIC (Enterobacter cloacae [10]) [µg/mL]	MIC (Escherichia coli [11]) [µg/mL]	MIC (Klebsiella pneumoniae [12]) [µg/mL]	fractional inhibitory concentration index (FICI) (Citrobacter freundii [13])	MIC (Citrobacter freundii [14]) [µg/mL]	MIC (Morganella morganii [15]) [µg/mL]	fractional inhibitory concentration index (FICI) (Escherichia coli [16])	fractional inhibitory concentration index (FICI) (Enterobacter cloacae [17])	MIC (Escherichia coli [18]) [µg/mL]	MIC (Morganella morganii [19]) [µg/mL]	MIC (Enterobacter cloacae [20]) [µg/mL]	other results
O=c1c2ccccc2[se]n1-c1ccccc1 [EBSELEN]	≥ 128	≥ 128	2	1.5	0.5	1	16	32	0.38	≥ 128	≥ 128	64	0.5	16	64	0.25	1.5	16	≥ 128	64	fractional inhibitory concentration index (FICI) (Escherichia coli [21]): 0.38; fractional inhibitory concentration index (FICI) (Klebsiella pneumoniae [22]): 2; MIC (Enterobacter cloacae [23]): 16 µg/mL; MIC (Klebsiella oxytoca [24]): ≥ 128 µg/mL; MIC (Citrobacter freundii [25]): 16 µg/mL; MIC (Klebsiella pneumoniae [26]): ≥ 128 µg/mL; fractional inhibitory concentration index (FICI) (Escherichia coli [27]): 0.5; fractional inhibitory concentration index (FICI) (Enterobacter cloacae [28]): 2; MIC [29]: 64 µg/mL (≈ 233 µM); fractional inhibitory concentration index (FICI) (Morganella morganii [30]): 1.5; fractional inhibitory concentration index (FICI) (Escherichia coli [31]): 0.38
CC(C)(C)OC(=O)NCCn1[se]c2ccccc2c1=O	≥ 128	≥ 128	0.25	0.05	0.13	0.5	4	8	0.09	≥ 128	≥ 128	32	0.13	8	8	0.06	0.19	8	≥ 128	4	fractional inhibitory concentration index (FICI) (Escherichia coli [21]): 0.09; fractional inhibitory concentration index (FICI) (Klebsiella pneumoniae [22]): 0.13; MIC (Enterobacter cloacae [23]): 8 µg/mL; MIC (Klebsiella oxytoca [24]): ≥ 128 µg/mL; MIC (Citrobacter freundii [25]): 4 µg/mL; MIC (Klebsiella pneumoniae [26]): 8 µg/mL; fractional inhibitory concentration index (FICI) (Escherichia coli [27]): 0.047; fractional inhibitory concentration index (FICI) (Enterobacter cloacae [28]): 0.25; MIC [29]: >= 128 ug ml-1; fractional inhibitory concentration index (FICI) (Morganella morganii [30]): 0.19; fractional inhibitory concentration index (FICI) (Escherichia coli [31]): 0.19
